Test results from ChEMBL document CHEMBL4342521 (J Med Chem, 2020).
Active and inactive are the calls of the source. The rule behind the calls is not given here.

How the values were obtained:
[1] = Half life in CD1 mouse at 5 mg/kg, iv after 24 hrs by LC-MS/MS analysis; format: ADME, organism-based; conditions: in vivo
How it was run: (§1)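 Male CD-1 mice, fasted overnight, 3 per route; compound in PBS with 5% DMSO, iv bolus 5 mg/kg or oral gavage 20 mg/kg. Blood sampled at 5, 15, 30 min and 1–24 h. Plasma protein-precipitated with acetonitrile plus internal standard, quantified by LC-MS/MS (MRM). AUC by linear trapezoidal method; parameters by non-compartmental analysis.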

Histone deacetylase 4 = Histone deacetylase 4 (Homo sapiens, UniProt P56524); experiment: Inhibition of recombinant human HDAC4 using Boc-Lys (trifluoroacetyl)-AMC as substrate preincubated for 1 hr followed by substrate addition and measured after 2 hrs by fluorescence based micro plate reader analysis
Chain of Histone deacetylase 4 (P56524 whole entry): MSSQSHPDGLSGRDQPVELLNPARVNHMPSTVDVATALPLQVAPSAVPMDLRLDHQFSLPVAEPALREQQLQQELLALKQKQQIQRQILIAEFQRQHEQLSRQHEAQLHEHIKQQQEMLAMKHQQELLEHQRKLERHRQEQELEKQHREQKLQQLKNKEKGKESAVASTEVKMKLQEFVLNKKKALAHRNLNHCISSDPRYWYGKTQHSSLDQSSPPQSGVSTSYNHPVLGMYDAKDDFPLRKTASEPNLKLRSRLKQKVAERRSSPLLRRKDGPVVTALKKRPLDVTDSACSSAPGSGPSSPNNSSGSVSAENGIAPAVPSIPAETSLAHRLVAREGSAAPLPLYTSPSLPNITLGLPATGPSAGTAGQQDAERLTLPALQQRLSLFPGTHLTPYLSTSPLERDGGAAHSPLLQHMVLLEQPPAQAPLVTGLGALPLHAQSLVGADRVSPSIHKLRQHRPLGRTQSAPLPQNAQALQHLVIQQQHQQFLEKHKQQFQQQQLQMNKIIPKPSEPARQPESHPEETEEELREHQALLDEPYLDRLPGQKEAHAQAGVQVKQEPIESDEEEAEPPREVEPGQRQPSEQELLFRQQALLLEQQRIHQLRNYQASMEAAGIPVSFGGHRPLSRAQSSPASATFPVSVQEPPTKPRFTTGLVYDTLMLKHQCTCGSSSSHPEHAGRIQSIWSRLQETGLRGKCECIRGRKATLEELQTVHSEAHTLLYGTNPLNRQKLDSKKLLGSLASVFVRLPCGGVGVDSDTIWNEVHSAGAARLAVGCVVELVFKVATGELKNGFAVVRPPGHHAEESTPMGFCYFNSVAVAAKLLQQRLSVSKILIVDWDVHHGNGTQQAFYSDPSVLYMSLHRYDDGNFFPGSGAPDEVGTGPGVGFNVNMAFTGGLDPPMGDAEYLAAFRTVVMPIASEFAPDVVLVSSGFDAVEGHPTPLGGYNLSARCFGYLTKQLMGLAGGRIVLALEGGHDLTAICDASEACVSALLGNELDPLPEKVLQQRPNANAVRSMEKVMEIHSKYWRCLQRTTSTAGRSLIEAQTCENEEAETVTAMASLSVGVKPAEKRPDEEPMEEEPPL
How it was run: (§2)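 Recombinant enzyme was preincubated with serially varied inhibitor for 1 h at 30 °C. Boc-Lys(trifluoroacetyl)-AMC was then added to a final 50 μM and incubated 2 h at 30 °C. The reaction was stopped with developer containing trypsin and TSA, and fluorescence (ex 360/em 460 nm) was read 30 min later. Inhibition was taken relative to control wells and fitted to a variable-slope log(inhibitor) curve. Values are the mean of at least three experiments.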

Histone deacetylase 5 = Histone deacetylase 5 (Homo sapiens, UniProt Q9UQL6); experiment: Inhibition of recombinant human HDAC5 using Boc-Lys (trifluoroacetyl)-AMC as substrate preincubated for 1 hr followed by substrate addition and measured after 2 hrs by fluorescence based micro plate reader analysis; how it was run: as §2
Chain of Histone deacetylase 5 (Q9UQL6 whole entry): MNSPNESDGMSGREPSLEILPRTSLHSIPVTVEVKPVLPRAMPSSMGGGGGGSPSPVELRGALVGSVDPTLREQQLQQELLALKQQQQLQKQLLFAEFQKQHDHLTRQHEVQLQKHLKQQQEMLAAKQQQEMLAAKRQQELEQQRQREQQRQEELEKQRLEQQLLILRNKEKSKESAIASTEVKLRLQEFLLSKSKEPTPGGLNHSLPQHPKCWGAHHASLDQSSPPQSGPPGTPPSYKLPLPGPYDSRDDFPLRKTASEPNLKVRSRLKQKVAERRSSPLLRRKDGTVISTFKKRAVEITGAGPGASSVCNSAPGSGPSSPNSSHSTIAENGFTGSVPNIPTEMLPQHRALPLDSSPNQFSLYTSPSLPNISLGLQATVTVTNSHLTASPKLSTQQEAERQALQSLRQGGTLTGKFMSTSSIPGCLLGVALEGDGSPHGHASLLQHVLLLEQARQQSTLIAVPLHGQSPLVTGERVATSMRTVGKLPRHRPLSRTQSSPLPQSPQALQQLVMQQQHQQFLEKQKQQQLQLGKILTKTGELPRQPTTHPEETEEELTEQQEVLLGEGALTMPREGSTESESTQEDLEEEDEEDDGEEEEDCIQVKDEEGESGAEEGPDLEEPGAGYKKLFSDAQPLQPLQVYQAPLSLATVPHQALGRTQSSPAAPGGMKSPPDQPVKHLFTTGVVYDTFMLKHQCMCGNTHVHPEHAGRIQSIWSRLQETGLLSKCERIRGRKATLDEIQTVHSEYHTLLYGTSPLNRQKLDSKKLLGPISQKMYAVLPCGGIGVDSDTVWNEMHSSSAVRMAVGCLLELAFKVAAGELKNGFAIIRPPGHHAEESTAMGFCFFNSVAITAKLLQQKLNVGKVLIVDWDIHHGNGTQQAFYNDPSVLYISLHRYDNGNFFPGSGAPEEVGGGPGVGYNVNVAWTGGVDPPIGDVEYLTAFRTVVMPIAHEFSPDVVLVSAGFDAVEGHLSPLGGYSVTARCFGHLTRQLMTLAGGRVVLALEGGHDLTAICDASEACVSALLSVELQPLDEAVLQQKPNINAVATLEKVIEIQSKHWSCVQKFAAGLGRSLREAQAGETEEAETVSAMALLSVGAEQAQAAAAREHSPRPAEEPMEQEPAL

[2] = biological target: Protein deacetylase HDAC6 (Homo sapiens) (UniProt Q9UBN7); experiment: Inhibition of HDAC6 in human MV4-11 cells assessed as tubulin acetylation at 500 nM incubated for 3 hrs followed by compound washout and measured after 30 mins to 6 hrs by Western blot analysis; format: cell-based
Chain of Protein deacetylase HDAC6 (Homo sapiens) (Q9UBN7 whole entry): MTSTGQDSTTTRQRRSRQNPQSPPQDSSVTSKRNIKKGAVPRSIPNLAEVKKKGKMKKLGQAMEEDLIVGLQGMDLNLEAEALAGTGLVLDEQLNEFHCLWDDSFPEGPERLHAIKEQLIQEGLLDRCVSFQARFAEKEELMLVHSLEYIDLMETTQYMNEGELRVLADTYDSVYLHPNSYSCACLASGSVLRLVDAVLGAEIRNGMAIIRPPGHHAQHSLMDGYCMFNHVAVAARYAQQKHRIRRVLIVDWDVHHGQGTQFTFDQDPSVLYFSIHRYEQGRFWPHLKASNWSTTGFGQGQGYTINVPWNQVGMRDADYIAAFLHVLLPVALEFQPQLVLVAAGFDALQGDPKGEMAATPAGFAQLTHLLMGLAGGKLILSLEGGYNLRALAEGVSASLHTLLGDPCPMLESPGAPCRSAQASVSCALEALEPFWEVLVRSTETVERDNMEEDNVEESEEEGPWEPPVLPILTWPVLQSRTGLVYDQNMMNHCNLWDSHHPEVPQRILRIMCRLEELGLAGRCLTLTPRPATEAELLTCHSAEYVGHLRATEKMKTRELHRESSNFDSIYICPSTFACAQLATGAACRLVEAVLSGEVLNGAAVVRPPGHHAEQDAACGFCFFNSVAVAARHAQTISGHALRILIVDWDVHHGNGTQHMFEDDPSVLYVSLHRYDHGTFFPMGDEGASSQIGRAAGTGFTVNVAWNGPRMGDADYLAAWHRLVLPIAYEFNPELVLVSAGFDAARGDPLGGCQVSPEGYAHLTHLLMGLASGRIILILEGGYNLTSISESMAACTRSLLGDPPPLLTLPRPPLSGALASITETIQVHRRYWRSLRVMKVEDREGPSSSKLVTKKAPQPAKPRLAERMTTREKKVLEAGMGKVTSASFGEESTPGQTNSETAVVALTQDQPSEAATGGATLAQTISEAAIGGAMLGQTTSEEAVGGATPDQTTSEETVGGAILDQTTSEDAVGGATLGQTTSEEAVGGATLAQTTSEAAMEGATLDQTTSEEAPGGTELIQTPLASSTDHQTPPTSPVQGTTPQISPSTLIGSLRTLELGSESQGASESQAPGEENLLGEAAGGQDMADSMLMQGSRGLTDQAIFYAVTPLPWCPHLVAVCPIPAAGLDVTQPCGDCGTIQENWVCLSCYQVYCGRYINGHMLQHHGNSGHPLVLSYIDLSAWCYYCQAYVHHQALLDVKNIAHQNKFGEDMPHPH
How it was run: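 MV4-11 cells exposed for 3 h, drug washed out, then cultured drug-free for 30 min, 1, 3 or 6 h. Acetylation read by western blot; t = 0 taken right after the 3 h exposure.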

RPMI-8226 = experiment: Antiproliferative activity against human RPMI8226 cells assessed as reduction in cell viability after 48 hrs by CellTiter-Blue assay; format: functional; conditions: RPMI-8226, 48 h, read-out: LC50 (the source's name)
How it was run: (§3)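 Cells grown in RPMI1640 with 10% FBS at 37 °C, 5% CO₂. 5,000–10,000 cells/well were pre-incubated overnight, and a time-zero CellTiter-Blue read was taken. Six 10-fold dilutions (top final 10 μM) were applied for 48 h, followed by 0.125 mg/mL CellTiter-Blue for 2–4 h. Resorufin fluorescence was read at ex 560/em 590 nm. […] Triplicates.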

NCI-H23 = experiment: Antiproliferative activity against human NCI-H23 cells assessed as reduction in cell viability after 48 hrs by CellTiter-Blue assay; format: functional; conditions: NCI-H23, 48 h, read-out: LC50 (the source's name); how it was run: as §3
SW-620 = experiment: Antiproliferative activity against human SW620 cells assessed as reduction in cell viability after 48 hrs by CellTiter-Blue assay; format: functional; conditions: SW-620, 48 h, read-out: LC50 (the source's name)
How it was run: (§4)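 NCI-60 panel lines grown in RPMI1640 with 10% FBS at 37 °C, 5% CO₂. Seeded at 5,000–10,000 cells/well and pre-incubated overnight. Exposed for 48 h to six 10-fold dilutions (top final 10 μM), with a time-zero plate read at dosing. CellTiter-Blue (0.125 mg/mL) for 2–4 h, fluorescence 560/590 nm, triplicate curves.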

LOX IMVI = experiment: Antiproliferative activity against human LOXIMVI cells assessed as reduction in cell viability after 48 hrs by CellTiter-Blue assay; format: functional; conditions: read-out: LC50 (the source's name); how it was run: as §3
Malme-3M = experiment: Antiproliferative activity against human MALME-3M cells assessed as reduction in cell viability after 48 hrs by CellTiter-Blue assay; format: functional; conditions: read-out: LC50 (the source's name); how it was run: as §3
SK-MEL-2 = experiment: Antiproliferative activity against human SK-MEL-2 cells assessed as reduction in cell viability after 48 hrs by CellTiter-Blue assay; format: functional; conditions: SK-MEL-2, 48 h, read-out: LC50 (the source's name); how it was run: as §3
SK-MEL-28 = experiment: Antiproliferative activity against human SK-MEL-28 cells assessed as reduction in cell viability after 48 hrs by CellTiter-Blue assay; format: functional; conditions: SK-MEL-28, 48 h, read-out: LC50 (the source's name); how it was run: as §3
UACC-62 = experiment: Antiproliferative activity against human UACC62 cells assessed as reduction in cell viability after 48 hrs by CellTiter-Blue assay; format: functional; conditions: UACC-62, 48 h, read-out: LC50 (the source's name); how it was run: as §4
SN12C = experiment: Antiproliferative activity against human SN12C cells assessed as reduction in cell viability after 48 hrs by CellTiter-Blue assay; format: functional; conditions: read-out: LC50 (the source's name); how it was run: as §3
MCF7 = experiment: Antiproliferative activity against human MCF7 cells assessed as reduction in cell viability after 48 hrs by CellTiter-Blue assay; format: functional; conditions: MCF7, 48 h, read-out: LC50 (the source's name); how it was run: as §3
HL-60 [3] = experiment: Antiproliferative activity agaisnt p53 null human HL60 cells at 10 uM after 48 hrs by CellTiter-blue assay; format: functional, cell-based
MV4-11 [4] = experiment: Inhibition of ERK phosphorylation in human MV4-11 cells harboring wild type p53/FLT3-ITD mutant at 50 to 200 nM after 24 hrs by Western blot analysis; format: cell-based
How it was run: (§5)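 Cells (1,500,000 per well) grown 12 h, then drug-treated as specified. Lysed in RIPA buffer, sonicated, centrifuged, protein normalized by BCA. Run on 4–12% Bis-Tris gels in MES, transferred, probed overnight at 4 °C with primary antibodies at 1/1000. Actin served as reference for LC3-II quantitation.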

MV4-11 [5] = experiment: Inhibition of MDM2 degradation in human MV4-11 cells harboring wild type p53/FLT3-ITD mutant at 100 nM after 12 hrs in presence of MDM2 inhibitor RG7388 by Western blot analysis relative to control; format: functional; conditions: MV4-11, 12 h; how it was run: as §5
HL-60 [6] = experiment: Induction of autophagy in p53 null human HL60 cells harboring wild type FLT3 assessed as LC-3 degradation at 50 to 200 nM after 24 hrs by Western blot analysis; format: functional, cell-based; how it was run: as §5
HL-60 [7] = experiment: Upregulation of P21WAF1/Cip1 protein expression in p53 null human HL60 cells harboring wild type FLT3 at 50 to 200 nM after 24 hrs by Western blot analysis; format: functional, cell-based
How it was run: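 RS4;11 cells were cultured in RPMI-1640 with 10% FBS and HL-60 cells in IMDM with 20% FBS. Cells were plated at 1,500,000 per well, grown 12 h, then drug-treated. Lysis was in RIPA buffer with sonication and centrifugation, and loading was normalized by BCA. Lysates were run on 4–12% Bis-Tris gels in MES buffer and transferred, and membranes were probed overnight at 4 °C with 1/1000 primary antibodies.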

RS4-11 = experiment: Down regulation of STAT5 expression in human RS4:11 cells harboring wild type p53/FLT3 assessed as cleavage of pro-caspase 3 at 50 to 200 nM after 24 hrs by Western blot analysis; format: functional, cell-based; how it was run: as §5
MV4-11 [8] = experiment: Induction of pro caspase 3 cleavage in human MV4-11 cells at 200 nM after 24 hrs in presence of 5 nM bortezomib by Western blot analysis; format: functional, cell-based; how it was run: as §5
[9] = Cmax in CD1 mouse at 20 mg/kg, po via gavage after 24 hrs by LC-MS/MS analysis; format: ADME, organism-based; set-up: dose 20 mg/kg, route oral; conditions: in vivo; how it was run: as §1

CCCNNC(=O)/C=C/c1ccc(CNCCc2c(C)[nH]c3ccccc23)cc1.O=C(O)C(F)(F)F
t1/2 [1]: 15.2 h | IC50 (Histone deacetylase 4): > 10 µM | IC50 (Histone deacetylase 5): > 10 µM | inhibition [2]: inactive | CC50 (RPMI-8226): > 10 µM | CC50 (NCI-H23): > 10 µM | CC50 (SW-620): > 10 µM | CC50 (LOX IMVI): 0.537 µM | CC50 (Malme-3M): > 10 µM | CC50 (SK-MEL-2): > 10 µM | CC50 (SK-MEL-28): 0.893 µM | CC50 (UACC-62): 0.589 µM | CC50 (SN12C): > 10 µM | CC50 (MCF7): > 10 µM | Activity (HL-60 [3]): Active | inhibition (MV4-11 [4]): Active | inhibition at 0.1 µM (MV4-11 [5]): 100% | Activity (HL-60 [6]): inactive | Activity (HL-60 [7]): Active | Activity (RS4-11): inactive | Activity (MV4-11 [8]): Active | Cmax [9]: 45.1 ng/mL
